Laboratory results: ChEMBL document CHEMBL3603770, “Synthesis and cytotoxic activities of 2-substituted (25R)-spirostan-1,4,6-triene-3-ones via ring-opening/elimination and 'click' strategy” (Bioorg Med Chem Lett, 2015)

Assays:
Format in all cases: functional, cell-based
[1] = Antiproliferative activity against human CaSki cells incubated for 48 hrs by MTT assay; conditions: Ca-Ski
Method in brief: (§1)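 Human tumour cells exposed to compounds for 48 h at 37 °C; viability read by MTT. Growth inhibition (%) measured in triplicate at 5, 10, 20, 40, 80 and 160 μM; data as mean ± standard deviation. IC50 calculated from percentage inhibition of cell growth.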

HeLa = test: Antiproliferative activity against human HeLa cells incubated for 48 hrs by MTT assay; method in brief: as §1
HepG2 = test: Antiproliferative activity against human HepG2 cells incubated for 48 hrs by MTT assay; conditions: HepG2, 48 h; method in brief: as §1

Which results are given for `COC1=C[C@@]2(C)C(=CC1=O)C=C[C@H]1[C@@H]3C[C@@H]4O[C@]5(CC[C@@H](C)CO5)[C@@H](C)[C@@H]4[C@@]3(C)CC[C@@H]12`?
IC50 [1]: 28.5 µM; IC50 (HeLa): > 100 µM; IC50 (HepG2): 77.1 µM

Which results are given for `CCOC1=C[C@@]2(C)C(=CC1=O)C=C[C@H]1[C@@H]3C[C@@H]4O[C@]5(CC[C@@H](C)CO5)[C@@H](C)[C@@H]4[C@@]3(C)CC[C@@H]12`?
IC50 [1]: > 100 µM; IC50 (HeLa): > 100 µM; IC50 (HepG2): > 100 µM

What does the source list for `CCCOC1=C[C@@]2(C)C(=CC1=O)C=C[C@H]1[C@@H]3C[C@@H]4O[C@]5(CC[C@@H](C)CO5)[C@@H](C)[C@@H]4[C@@]3(C)CC[C@@H]12`?
IC50 [1]: 32.1 µM; IC50 (HeLa): 80.3 µM; IC50 (HepG2): 61.6 µM

Which IC50 [1] does the source give for `CC(C)OC1=C[C@@]2(C)C(=CC1=O)C=C[C@H]1[C@@H]3C[C@@H]4O[C@]5(CC[C@@H](C)CO5)[C@@H](C)[C@@H]4[C@@]3(C)CC[C@@H]12` here?
The IC50 was 29.3 µM.

And the IC50 (HeLa)?
Its IC50 is over 100 µM.

What about the IC50 (HepG2) of the same compound?
The IC50 was 61.3 µM.

Which IC50 [1] does the source give for `C#CCOC1=C[C@@]2(C)C(=CC1=O)C=C[C@H]1[C@@H]3C[C@@H]4O[C@]5(CC[C@@H](C)CO5)[C@@H](C)[C@@H]4[C@@]3(C)CC[C@@H]12` here?
The IC50 was 23.2 µM.

And the IC50 (HeLa)?
Its IC50 is 57.4 µM.

What about the IC50 (HepG2) of the same compound?
Its IC50 is 90.7 µM.

For `CCCCOC1=C[C@@]2(C)C(=CC1=O)C=C[C@H]1[C@@H]3C[C@@H]4O[C@]5(CC[C@@H](C)CO5)[C@@H](C)[C@@H]4[C@@]3(C)CC[C@@H]12`, which IC50 [1] is on record?
The IC50 was 39.5 µM.

What about the IC50 (HeLa) of the same compound?
The IC50 was 71.6 µM.

And the IC50 (HepG2)?
The IC50 was 85 µM.

What does the source list for `CC(C)COC1=C[C@@]2(C)C(=CC1=O)C=C[C@H]1[C@@H]3C[C@@H]4O[C@]5(CC[C@@H](C)CO5)[C@@H](C)[C@@H]4[C@@]3(C)CC[C@@H]12`?
IC50 [1]: 33.5 µM; IC50 (HeLa): > 100 µM; IC50 (HepG2): 53.4 µM

Which IC50 [1] does the source give for `C[C@@H]1CC[C@@]2(OC1)O[C@H]1C[C@H]3[C@@H]4C=CC5=CC(=O)C(OCc6cn(-c7ccccc7)nn6)=C[C@]5(C)[C@H]4CC[C@]3(C)[C@H]1[C@@H]2C` here?
Its IC50 is over 100 µM.

And the IC50 (HeLa)?
The IC50 was over 100 µM.

What about the IC50 (HepG2) of the same compound?
The IC50 was over 100 µM.

With `C[C@@H]1CC[C@@]2(OC1)O[C@H]1C[C@H]3[C@@H]4C=CC5=CC(=O)C(OCc6cn(Cc7ccccc7)nn6)=C[C@]5(C)[C@H]4CC[C@]3(C)[C@H]1[C@@H]2C` as the compound, how does the IC50 [1] read?
The IC50 was 10.9 µM.

And the IC50 (HeLa)?
Its IC50 is over 100 µM.

What about the IC50 (HepG2) of the same compound?
The IC50 was 53.4 µM.

Which IC50 [1] does the source give for `COc1ccc(Cn2cc(COC3=C[C@@]4(C)C(=CC3=O)C=C[C@H]3[C@@H]5C[C@@H]6O[C@]7(CC[C@@H](C)CO7)[C@@H](C)[C@@H]6[C@@]5(C)CC[C@@H]34)nn2)cc1` here?
Its IC50 is 67 µM.

And the IC50 (HeLa)?
The IC50 was over 100 µM.

What about the IC50 (HepG2) of the same compound?
The IC50 was 41.8 µM.

Which results are given for `C[C@@H]1CC[C@@]2(OC1)O[C@H]1C[C@H]3[C@@H]4C=CC5=CC(=O)C(OCc6cn(Cc7ccc(CN=[N+]=[N-])cc7)nn6)=C[C@]5(C)[C@H]4CC[C@]3(C)[C@H]1[C@@H]2C`?
IC50 [1]: > 100 µM; IC50 (HeLa): > 100 µM; IC50 (HepG2): > 100 µM

With `C[C@@H]1CC[C@@]2(OC1)O[C@H]1C[C@H]3[C@@H]4C=CC5=CC(=O)C(OCc6cn(Cc7ccc(Cn8cc(COC9=C[C@@]%10(C)C(=CC9=O)C=C[C@H]9[C@@H]%11C[C@@H]%12O[C@]%13(CC[C@@H](C)CO%13)[C@@H](C)[C@@H]%12[C@@]%11(C)CC[C@@H]9%10)nn8)cc7)nn6)=C[C@]5(C)[C@H]4CC[C@]3(C)[C@H]1[C@@H]2C` as the compound, how does the IC50 [1] read?
Its IC50 is over 100 µM.

What about the IC50 (HeLa) of the same compound?
The IC50 was over 100 µM.

And the IC50 (HepG2)?
The IC50 was over 100 µM.

Which IC50 [1] does the source give for `CC(=O)Cn1cc(COC2=C[C@@]3(C)C(=CC2=O)C=C[C@H]2[C@@H]4C[C@@H]5O[C@]6(CC[C@@H](C)CO6)[C@@H](C)[C@@H]5[C@@]4(C)CC[C@@H]23)nn1` here?
Its IC50 is 11.8 µM.

And the IC50 (HeLa)?
Its IC50 is 48.1 µM.

And the IC50 (HepG2)?
Its IC50 is 40.2 µM.

Which results are given for `CCOC(=O)Cn1cc(COC2=C[C@@]3(C)C(=CC2=O)C=C[C@H]2[C@@H]4C[C@@H]5O[C@]6(CC[C@@H](C)CO6)[C@@H](C)[C@@H]5[C@@]4(C)CC[C@@H]23)nn1`?
IC50 [1]: 68.9 µM; IC50 (HeLa): > 100 µM; IC50 (HepG2): 44 µM

What does the source list for `C[C@@H]1CC[C@@]2(OC1)O[C@H]1C[C@H]3[C@@H]4C=CC5=CC(=O)C(OCc6cn(CC#N)nn6)=C[C@]5(C)[C@H]4CC[C@]3(C)[C@H]1[C@@H]2C`?
IC50 [1]: > 100 µM; IC50 (HeLa): > 100 µM; IC50 (HepG2): > 100 µM

Which results are given for `C[C@@H]1CC[C@@]2(OC1)O[C@H]1C[C@H]3[C@@H]4C=CC5=CC(=O)C(OCc6cn(CC(=O)c7ccccc7)nn6)=C[C@]5(C)[C@H]4CC[C@]3(C)[C@H]1[C@@H]2C`?
IC50 [1]: 99 µM; IC50 (HeLa): > 100 µM; IC50 (HepG2): 60.2 µM

For `COc1ccc(C(=O)Cn2cc(COC3=C[C@@]4(C)C(=CC3=O)C=C[C@H]3[C@@H]5C[C@@H]6O[C@]7(CC[C@@H](C)CO7)[C@@H](C)[C@@H]6[C@@]5(C)CC[C@@H]34)nn2)cc1`, which IC50 [1] is on record?
The IC50 was over 100 µM.

What about the IC50 (HeLa) of the same compound?
The IC50 was over 100 µM.

And the IC50 (HepG2)?
The IC50 was over 100 µM.

Which IC50 [1] does the source give for `Cc1ccc(C(=O)Cn2cc(COC3=C[C@@]4(C)C(=CC3=O)C=C[C@H]3[C@@H]5C[C@@H]6O[C@]7(CC[C@@H](C)CO7)[C@@H](C)[C@@H]6[C@@]5(C)CC[C@@H]34)nn2)cc1` here?
Its IC50 is over 100 µM.

What about the IC50 (HeLa) of the same compound?
The IC50 was over 100 µM.

And the IC50 (HepG2)?
Its IC50 is 76.1 µM.

With `C[C@@H]1CC[C@@]2(OC1)O[C@H]1C[C@H]3[C@@H]4C=CC5=CC(=O)C(OCc6cn(CC(=O)c7ccc(O)cc7)nn6)=C[C@]5(C)[C@H]4CC[C@]3(C)[C@H]1[C@@H]2C` as the compound, how does the IC50 [1] read?
Its IC50 is 98.7 µM.

What about the IC50 (HeLa) of the same compound?
Its IC50 is over 100 µM.

And the IC50 (HepG2)?
Its IC50 is 52.8 µM.

For `C[C@@H]1CC[C@@]2(OC1)O[C@H]1C[C@H]3[C@@H]4C=CC5=CC(=O)C(OCc6cn(CC(=O)c7cccc(O)c7)nn6)=C[C@]5(C)[C@H]4CC[C@]3(C)[C@H]1[C@@H]2C`, which IC50 [1] is on record?
The IC50 was 9.4 µM.

What about the IC50 (HeLa) of the same compound?
Its IC50 is over 100 µM.

And the IC50 (HepG2)?
The IC50 was 45.6 µM.

Which IC50 [1] does the source give for `C[C@@H]1CC[C@@]2(OC1)O[C@H]1C[C@H]3[C@@H]4C=CC5=CC(=O)C(OCc6cn(CC(=O)c7ccc(Br)cc7)nn6)=C[C@]5(C)[C@H]4CC[C@]3(C)[C@H]1[C@@H]2C` here?
Its IC50 is over 100 µM.

What about the IC50 (HeLa) of the same compound?
Its IC50 is over 100 µM.

And the IC50 (HepG2)?
Its IC50 is 53.7 µM.

What does the source list for `C[C@@H]1CC[C@@]2(OC1)O[C@H]1C[C@H]3[C@@H]4C=CC5=CC(=O)C(OCc6cn(CC(=O)c7cccc(Br)c7)nn6)=C[C@]5(C)[C@H]4CC[C@]3(C)[C@H]1[C@@H]2C`?
IC50 [1]: > 100 µM; IC50 (HeLa): > 100 µM; IC50 (HepG2): 88.1 µM
